pIC50, pKi: −log10 of the molar value.
How the values were obtained:
Progesterone receptor [1] = target: T1, Progesterone receptor (Homo sapiens, UniProt P06401); test: Binding affinity against Baculovirus-Expressed hPR-A
T1 sequence (P06401 whole entry): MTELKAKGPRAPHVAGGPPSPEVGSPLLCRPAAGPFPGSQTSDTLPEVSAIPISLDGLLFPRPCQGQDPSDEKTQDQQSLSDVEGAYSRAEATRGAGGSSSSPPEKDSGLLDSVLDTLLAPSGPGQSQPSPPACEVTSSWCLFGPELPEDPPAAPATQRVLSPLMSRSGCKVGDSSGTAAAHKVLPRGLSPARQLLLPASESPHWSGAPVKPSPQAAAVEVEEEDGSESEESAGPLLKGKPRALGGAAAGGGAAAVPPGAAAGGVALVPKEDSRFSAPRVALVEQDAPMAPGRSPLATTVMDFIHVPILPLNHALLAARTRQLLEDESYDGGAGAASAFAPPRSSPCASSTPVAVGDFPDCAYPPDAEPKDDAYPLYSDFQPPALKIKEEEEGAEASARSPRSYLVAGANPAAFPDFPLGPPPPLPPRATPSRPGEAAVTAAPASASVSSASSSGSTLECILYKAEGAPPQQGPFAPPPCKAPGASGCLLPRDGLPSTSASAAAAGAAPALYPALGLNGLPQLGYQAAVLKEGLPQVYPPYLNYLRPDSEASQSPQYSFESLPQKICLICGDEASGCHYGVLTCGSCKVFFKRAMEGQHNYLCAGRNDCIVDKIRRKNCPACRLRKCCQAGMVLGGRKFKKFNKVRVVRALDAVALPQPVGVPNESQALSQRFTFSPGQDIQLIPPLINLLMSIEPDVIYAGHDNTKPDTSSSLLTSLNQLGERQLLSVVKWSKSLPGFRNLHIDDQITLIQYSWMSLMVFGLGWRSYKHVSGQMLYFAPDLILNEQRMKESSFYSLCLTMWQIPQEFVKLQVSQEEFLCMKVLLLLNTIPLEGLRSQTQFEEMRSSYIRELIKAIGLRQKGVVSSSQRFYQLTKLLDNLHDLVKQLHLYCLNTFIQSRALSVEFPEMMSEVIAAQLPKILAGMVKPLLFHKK

Progesterone receptor [2] = target: T1, Progesterone receptor; test: In vitro antagonist activity against human progesterone receptor isoform B(hPR-B) in mammalian(CV-1) cells; type: functional, cell-based
[3] = target: T2, Glucocorticoid receptor (Homo sapiens) (UniProt P04150)
T2 sequence (whole entry): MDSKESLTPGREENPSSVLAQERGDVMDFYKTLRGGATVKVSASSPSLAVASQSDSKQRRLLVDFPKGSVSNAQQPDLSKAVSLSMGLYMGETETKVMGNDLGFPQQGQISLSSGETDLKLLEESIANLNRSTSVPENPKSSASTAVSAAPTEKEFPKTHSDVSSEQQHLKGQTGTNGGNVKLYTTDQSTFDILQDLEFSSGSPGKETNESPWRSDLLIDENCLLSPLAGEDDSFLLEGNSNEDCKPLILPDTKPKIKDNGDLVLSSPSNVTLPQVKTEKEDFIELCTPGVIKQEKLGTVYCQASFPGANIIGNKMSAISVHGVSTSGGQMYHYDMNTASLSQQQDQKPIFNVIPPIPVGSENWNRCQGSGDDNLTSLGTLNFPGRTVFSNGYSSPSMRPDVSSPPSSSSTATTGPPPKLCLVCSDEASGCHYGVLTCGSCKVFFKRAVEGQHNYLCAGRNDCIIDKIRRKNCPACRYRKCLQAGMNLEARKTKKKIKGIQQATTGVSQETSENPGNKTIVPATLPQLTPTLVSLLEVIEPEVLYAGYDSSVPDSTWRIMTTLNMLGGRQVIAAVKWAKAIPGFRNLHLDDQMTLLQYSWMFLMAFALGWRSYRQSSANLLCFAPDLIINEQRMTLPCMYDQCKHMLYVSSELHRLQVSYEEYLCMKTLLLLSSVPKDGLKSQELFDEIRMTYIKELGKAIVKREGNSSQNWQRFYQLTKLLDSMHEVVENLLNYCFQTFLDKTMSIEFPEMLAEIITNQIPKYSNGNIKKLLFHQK

[4] = target: T3, Mineralocorticoid receptor (Homo sapiens) (UniProt P08235); test: Antagonist activity against Mineralocorticoid receptor; type: functional
T3 sequence (whole entry): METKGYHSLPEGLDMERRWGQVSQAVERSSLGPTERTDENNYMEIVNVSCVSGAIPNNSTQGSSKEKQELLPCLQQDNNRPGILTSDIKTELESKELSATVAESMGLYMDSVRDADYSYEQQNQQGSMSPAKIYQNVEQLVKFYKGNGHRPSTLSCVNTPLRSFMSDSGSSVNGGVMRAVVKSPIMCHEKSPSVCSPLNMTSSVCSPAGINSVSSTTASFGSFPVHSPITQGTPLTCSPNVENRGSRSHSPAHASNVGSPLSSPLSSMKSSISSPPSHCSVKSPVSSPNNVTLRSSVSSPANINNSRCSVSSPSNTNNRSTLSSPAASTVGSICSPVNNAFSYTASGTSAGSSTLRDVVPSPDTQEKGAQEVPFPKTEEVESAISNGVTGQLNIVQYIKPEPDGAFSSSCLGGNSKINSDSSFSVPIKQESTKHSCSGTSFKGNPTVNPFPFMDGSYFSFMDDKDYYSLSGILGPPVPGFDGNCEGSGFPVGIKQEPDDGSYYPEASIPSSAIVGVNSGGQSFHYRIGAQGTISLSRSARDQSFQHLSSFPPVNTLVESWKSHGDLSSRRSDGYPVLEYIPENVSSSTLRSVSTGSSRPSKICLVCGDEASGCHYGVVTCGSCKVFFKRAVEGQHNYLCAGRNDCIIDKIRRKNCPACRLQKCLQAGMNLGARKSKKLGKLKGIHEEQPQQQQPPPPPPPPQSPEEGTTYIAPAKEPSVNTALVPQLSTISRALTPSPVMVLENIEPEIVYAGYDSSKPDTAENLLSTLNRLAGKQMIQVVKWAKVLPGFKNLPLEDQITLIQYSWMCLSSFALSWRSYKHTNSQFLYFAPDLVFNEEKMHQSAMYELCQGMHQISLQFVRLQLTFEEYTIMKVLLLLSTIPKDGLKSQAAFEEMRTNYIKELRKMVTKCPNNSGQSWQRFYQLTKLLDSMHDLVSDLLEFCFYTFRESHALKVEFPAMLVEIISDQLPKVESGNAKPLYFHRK
How it was run: (§1)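 hMR antagonist cotransfection assay run with an EC50 concentration of aldosterone as agonist. Potency is the IC50. Efficacy is % of maximal inhibition. Values are the mean ± SEM of at least two independent experiments, or one experiment where marked.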

[5] = target: T4, Androgen receptor (Homo sapiens) (UniProt P10275)
T4 sequence (whole entry): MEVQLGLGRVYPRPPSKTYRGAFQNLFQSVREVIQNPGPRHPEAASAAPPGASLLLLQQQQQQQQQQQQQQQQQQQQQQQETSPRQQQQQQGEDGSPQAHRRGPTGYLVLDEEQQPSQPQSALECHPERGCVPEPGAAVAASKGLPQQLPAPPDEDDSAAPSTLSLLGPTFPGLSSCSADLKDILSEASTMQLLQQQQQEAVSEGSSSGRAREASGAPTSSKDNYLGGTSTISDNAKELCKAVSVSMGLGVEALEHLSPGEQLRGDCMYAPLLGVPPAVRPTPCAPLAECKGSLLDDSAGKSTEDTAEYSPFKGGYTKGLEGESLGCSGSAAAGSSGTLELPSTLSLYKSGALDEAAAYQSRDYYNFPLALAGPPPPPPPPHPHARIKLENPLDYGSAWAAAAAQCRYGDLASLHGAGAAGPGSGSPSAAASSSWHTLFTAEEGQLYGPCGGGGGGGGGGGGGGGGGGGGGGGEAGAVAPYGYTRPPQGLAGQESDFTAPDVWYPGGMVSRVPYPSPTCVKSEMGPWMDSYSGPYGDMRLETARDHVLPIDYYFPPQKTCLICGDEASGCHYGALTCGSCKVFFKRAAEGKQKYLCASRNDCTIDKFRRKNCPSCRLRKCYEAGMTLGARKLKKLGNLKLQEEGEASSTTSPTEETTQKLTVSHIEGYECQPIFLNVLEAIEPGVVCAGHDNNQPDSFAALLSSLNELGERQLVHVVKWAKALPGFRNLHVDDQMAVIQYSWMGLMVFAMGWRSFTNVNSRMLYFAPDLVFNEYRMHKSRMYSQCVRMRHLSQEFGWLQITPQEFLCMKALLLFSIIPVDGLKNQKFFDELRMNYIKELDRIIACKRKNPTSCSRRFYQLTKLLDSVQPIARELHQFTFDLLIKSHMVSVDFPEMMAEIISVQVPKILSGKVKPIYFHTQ

[6] = target: Estrogen receptor (Homo sapiens) (UniProt Q92731+P03372)
[7] = target: T3, Mineralocorticoid receptor (Homo sapiens); test: Efficacy as percent inhibition of Mineralocorticoid receptor with aldosterone EC50; how it was run: as §1

| pKi (Progesterone receptor [1]) | pIC50 (Progesterone receptor [2]) | Potency [3] [nM] | Potency [4] [nM] | Potency [5] [nM] | Potency [6] [nM] | Efficacy [7] [%] | Structure (SMILES) |
| --- | --- | --- | --- | --- | --- | --- | --- |
| 8.30 | 7.15 |  |  |  |  |  | CC1=CC(C)(C)Nc2ccc(-c3cc(F)cc([N+](=O)[O-])c3)cc21 |
| 8.00 | 7.10 |  |  |  |  |  | CC1=CC(C)(C)Nc2ccc(-c3cc(F)cc(F)c3)cc21 |
| 6.74 | 6.12 |  |  |  |  |  | CC1=CC(C)(C)Nc2ccc(-c3cccc(F)c3)cc21 |
|  |  | > 1000 | > 1000 |  | > 1000 | 80 | CC1=CC(C)(C)Nc2ccc(-c3cc(F)cc(C#N)c3)cc21 |

Continued, compound first:

| Structure (SMILES) | pKi (Progesterone receptor [1]) | pIC50 (Progesterone receptor [2]) | Potency [3] [nM] | Potency [4] [nM] | Potency [5] [nM] | Potency [6] [nM] | Efficacy [7] [%] |
| --- | --- | --- | --- | --- | --- | --- | --- |
| CN(C)c1ccc([C@H]2C[C@]3(C)[C@@H](CC[C@]3(O)CCCO)[C@@H]3CCC4=CC(=O)CCC4=C32)cc1 |  |  | 27 | > 1000 | 269 |  |  |
| CC1=CC(C)(C)Nc2ccc(-c3cccc(C#N)c3)cc21 | 7.72 | 7.42 | > 1000 | > 1000 | 227 | > 1000 | 94 |
| CC#C[C@]1(O)CC[C@H]2[C@@H]3CCC4=CC(=O)CCC4=C3[C@@H](c3ccc(N(C)C)cc3)C[C@@]21C |  |  |  | > 1000 |  | > 1000 |  |
| CC1=CC(C)(C)Nc2ccc(-c3ccccc3)cc21 | 6.88 | 6.11 |  |  |  |  |  |

Reference: ChEMBL document CHEMBL1131082, “Discovery and preliminary SAR studies of a novel, nonsteroidal progesterone receptor antagonist pharmacophore” (J Med Chem, 1998)
